In the library only some 2.1% were active in any assay of this set; here they are far more common.
TbHK1 inh: blocks Trypanosoma brucei hexokinase 1 activity; inhibition, % at 10 µM; AID 1430; 220,000 tested, 0.11% active; recombinant TbHK1, G6PDH-coupled NADH A340;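 active = inhibition of 50% or more in the single-dose primary screen; inactive = inhibition below 50%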
Hck-Nef inh: blocks Nef-activated human Hck kinase. 220,000 tested, 0.68% active. AID 463187. inhibition, % at 20 µM. Recombinant Hck-YEEI plus Nef, Z-Lyte FRET kinase assay;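 active = Hck-Nef kinase inhibition above about 50%, limit read from the data; inactive = inhibition below that limit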;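 also: 0% = DMSO with Hck plus Nef and 100% = Hck alone without Nef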
RanGTP-Impb inh: inhibitors of RanGTP-importin-beta interaction, primary screen, biochemical, FRET, CFP-Ran, YFP-importin-beta, homogeneous; cell-free CFP-Ran/YFP-importin-beta FRET ratio; 300,000 tested, 1.1% active; inhibition, % (no concentration beside the values);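 active = more than half of the replicate wells show a fall in the fluorescence ratio signal beyond about 16%, limit read from the data, passing the limit was not always enough; inconclusive = exactly half of the replicate wells pass the set limit; inactive = fewer than half of replicates pass the limit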;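 also: 0% = DMSO wells and 100% = Ran loaded with GDP instead of GTP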
Runt-CBFb FRET: inhibitors of human RUNX1 Runt domain binding to CBFb; 220,000 tested, 0.46% active; AID 1496; Q01196+Q13951; inhibition, % at 20 µM; Cerulean-Runt/Venus-CBFb FRET ratio 530/480, 1 h;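 active = inhibition over about 50% at 20 µM in the single-dose screen, limit read from the data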;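 also: 0% = DMSO wells and 100% = excess unlabeled CBFb competitor control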
Target sequence (Q01196 whole entry, looked up, the tested form may be a part): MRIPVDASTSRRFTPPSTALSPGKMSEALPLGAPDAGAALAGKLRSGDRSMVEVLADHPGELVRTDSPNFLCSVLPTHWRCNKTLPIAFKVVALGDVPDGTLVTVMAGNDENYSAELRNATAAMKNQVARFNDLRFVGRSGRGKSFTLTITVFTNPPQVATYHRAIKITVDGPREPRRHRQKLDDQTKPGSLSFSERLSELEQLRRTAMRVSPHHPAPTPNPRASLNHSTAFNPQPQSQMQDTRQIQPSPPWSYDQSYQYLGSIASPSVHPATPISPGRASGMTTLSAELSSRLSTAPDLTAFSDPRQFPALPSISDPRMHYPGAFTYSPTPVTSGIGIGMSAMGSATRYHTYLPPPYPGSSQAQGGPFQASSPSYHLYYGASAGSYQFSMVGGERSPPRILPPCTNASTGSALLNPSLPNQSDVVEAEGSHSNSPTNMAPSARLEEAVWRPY
Target sequence (Q13951 whole entry, looked up, the tested form may be a part): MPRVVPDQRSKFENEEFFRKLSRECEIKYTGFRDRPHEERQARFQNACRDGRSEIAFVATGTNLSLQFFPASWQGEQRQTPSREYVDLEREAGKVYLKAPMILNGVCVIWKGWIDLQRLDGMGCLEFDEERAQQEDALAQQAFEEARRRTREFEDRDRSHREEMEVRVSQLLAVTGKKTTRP
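Assay system: Cerulean-Runt domain / Medium: Tris 50 mM pH 7.5, KCl, K2SO4, 0.01% BSA / Timing: protein complex preformed 1 h, compound exposure 1 h, room temperature, dark / Measured by: FRET, excitation 422 nm, emission at 530 and 480 nm / Evaluation: loss of energy transfer signal / Control set: 5 µM unlabeled CBFb as full-inhibition high control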
p97 inhibitor: blocks human p97 ATPase activity | 220,000 tested, 0.42% active | recombinant p97 ATPase, Kinase-Glo ATP luminescence, 3 h | AID 1481 | inhibition, % at 8 µM; in the data active = inhibition above about 15%;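 also: 0% = DMSO vehicle and 100% = wells lacking enzyme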
Runt-SMMHC FRET: Runt domain-CBFb-SMMHC interaction inhibition. Q01196+Q13951. Cerulean-Runt/Venus-CBFb-SMMHC FRET ratio 530/480, 1 h. inhibition, % at 20 µM. 220,000 tested, 0.74% active;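 active = mean inhibition across duplicate retests at 20 µM reaching about 50%, limit read from the data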;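 also: 0% = DMSO wells and 100% = wells with excess untagged CBFb-SMMHC; inhibitors lower the FRET ratio by blocking Runt binding to CBFb-SMMHC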
G6PDH counter: inhibits Leuconostoc G6PDH, counter-screen for TbHK1 inhibitors | 210 tested, 7% active | purified G6PDH, NADH absorbance, 1 h | shares compounds with TbHK1 inh | inhibition, % at 10 µM | AID 2516;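 active = at least 50% inhibition in the glucose-6-phosphate dehydrogenase coupled counterscreen; inconclusive = no clear call, values can overlap the other calls; inactive = inhibition below 50%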
TbHK1 confirm: T. brucei hexokinase 1 inhibition, rescreen; shares compounds with TbHK1 inh; recombinant TbHK1, G6PDH-coupled NADH A340 absorbance; inhibition, % at 10 µM; 210 tested, 10% active;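 active = inhibition of at least 50% in both of the two screening runs; inconclusive = at least 50% in one run, below 50% in the other; inactive = inhibition below 50% in both runs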;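 also: 0% and 100% set by the maximum and minimum signal control wells on each plate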
p97 confirm: human p97 ATPase inhibition, confirmation; shares compounds with p97 inhibitor; recombinant p97 ATPase, Kinase-Glo ATP luminescence; inhibition, % at 8 µM; 760 tested, 44% active;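 active = percent inhibition of p97 ATPase above a set limit, the primary screen's mean plus 3 SD, cut at about 15% in these data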;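 also: 0% = DMSO wells and 100% = wells lacking p97 protein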
Runt-CBFb TRFRET: disrupts human RUNX1 Runt domain binding to CBFb. shares compounds with Runt-CBFb FRET. TR-FRET RUNX1 Runt domain-CBFb binding. inhibition, % at 20 µM. 480 tested, 20% active; in the data active = inhibition above about 40%
YIC counter: counter-screen: alters YIC FRET probe signal | 1,000 tested, 40% active | shares compounds with RanGTP-Impb inh | IC50, µM | Purified YIC probe, intramolecular FRET ratio YFP/CFP;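 active = fitted half-maximal inhibitory concentration no more than tenfold above the top dose tested; inconclusive = flat fit with 30 to 70% activity, or poor fit; inactive = half-maximal concentration beyond tenfold above the top dose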
* marks the source's active call; other numbers are inactive results; ! = a repeat was not active.

What do the screens show for `CCC(C)NC(=O)c1c(N)n(CC2CCCO2)c2nc3ccccc3nc12` (centres undefined)?
TbHK1 inh: -10; Hck-Nef inh: 42; RanGTP-Impb inh: 5; Runt-CBFb FRET: 12; p97 inhibitor: 29*; Runt-SMMHC FRET: 100*; p97 confirm: -4

What do the screens show for `Cc1[nH]n(-c2ccccc2)c(=O)c1C(c1ccc([N+](=O)[O-])cc1)c1c(C)[nH]n(-c2ccccc2)c1=O`?
TbHK1 inh: -12; Hck-Nef inh: 4; RanGTP-Impb inh: 3; Runt-CBFb FRET: 4; p97 inhibitor: 40*; Runt-SMMHC FRET: -5; p97 confirm: 8

Results for O=C1NC(=S)NC(=O)C1=Cc1ccc(Br)s1 ?
RanGTP-Impb inh: 0

How did C=CCn1c(O)c(C(CC)=Nc2ccc(N(C)C)cc2)c(=O)[nH]c1=O do in these assays?
TbHK1 inh: -5; Hck-Nef inh: 14; RanGTP-Impb inh: -2; Runt-CBFb FRET: 22; p97 inhibitor: 6; Runt-SMMHC FRET: 0

Results for CCN(CC)C(=O)c1ccc(N2C(=O)C3CC=C(Cl)CC3C2=O)cc1 (centres undefined) ?
TbHK1 inh: -2; Hck-Nef inh: -1; RanGTP-Impb inh: -1; Runt-CBFb FRET: -2; p97 inhibitor: 16*; Runt-SMMHC FRET: 1; p97 confirm: 5

Results for CCn1c(=O)n(CC)c2cc([N+](=O)[O-])c(N3CCNCC3)cc21 ?
TbHK1 inh: 3; Hck-Nef inh: -24; RanGTP-Impb inh: -5; Runt-CBFb FRET: 0; p97 inhibitor: -3; Runt-SMMHC FRET: 0

How did CC(C)c1ccc(N2C(=O)NC(=O)/C(=C/C=C/c3ccco3)C2=O)cc1 do in these assays?
TbHK1 inh: 20; Hck-Nef inh: 7; RanGTP-Impb inh: 0; Runt-CBFb FRET: -3; p97 inhibitor: 16*; Runt-SMMHC FRET: -36; p97 confirm: 11

Results for COCCCn1c(N)c(C(=O)OC(C)COC)c2nc3ccccc3nc21 (centres undefined) ?
TbHK1 inh: -17; Hck-Nef inh: 37; RanGTP-Impb inh: 25*; Runt-CBFb FRET: 79*; p97 inhibitor: 15*; Runt-SMMHC FRET: 94*; p97 confirm: 6; YIC counter: 27*

Results for CC(C)(C)OC(=O)c1c(N)n(Cc2ccco2)c2nc3ccccc3nc12 ?
TbHK1 inh: -15; Hck-Nef inh: 36; RanGTP-Impb inh: 32*; Runt-CBFb FRET: 71*; p97 inhibitor: 16*; Runt-SMMHC FRET: 59*; p97 confirm: 5

How did C=CCN(c1ccc(C(=O)N(CC)CC)cc1)S(C)(=O)=O do in these assays?
TbHK1 inh: -1; Hck-Nef inh: 7; RanGTP-Impb inh: 0; Runt-CBFb FRET: -6; p97 inhibitor: 0; Runt-SMMHC FRET: 0

What do the screens show for `Cc1cc2c(C(C)C)c(O)c(O)c(C=O)c2c(O)c1-c1c(C)cc2c(C(C)C)c(O)c(O)c(C=O)c2c1O`?
TbHK1 inh: 26; Hck-Nef inh: 102*; Runt-CBFb FRET: 3; p97 inhibitor: 21*!; Runt-SMMHC FRET: -2; p97 confirm: 77*

Results for CCCCn1c(NS(=O)(=O)c2ccccc2)c(C(=O)OCC)c2nc3ccccc3nc21 ?
TbHK1 inh: 27; Hck-Nef inh: 14; RanGTP-Impb inh: 85*; Runt-CBFb FRET: 3; p97 inhibitor: 21*; Runt-SMMHC FRET: 9; p97 confirm: 2

What do the screens show for `CN1C(=O)C(c2ccccc2)C(=O)N(C)C1=O`?
RanGTP-Impb inh: -1

Results for CCCCn1c(C)c(C(=O)OCC)c2c(CN3CCCC3)c(O)ccc21 ?
RanGTP-Impb inh: 1

Results for CC/C(=N\N1CCCCCC1)c1c(O)n(-c2ccccc2C)c(=O)[nH]c1=O ?
TbHK1 inh: -9; Hck-Nef inh: 2; RanGTP-Impb inh: inconclusive; Runt-CBFb FRET: 5; p97 inhibitor: 0; Runt-SMMHC FRET: 5

What do the screens show for `COCCCn1c(N)c(C(=O)NCc2ccco2)c2nc3ccccc3nc21`?
TbHK1 inh: -22; Hck-Nef inh: 43; RanGTP-Impb inh: 58*; Runt-CBFb FRET: 60*; p97 inhibitor: 37*; Runt-SMMHC FRET: 81*; p97 confirm: 19*; Runt-CBFb TRFRET: 34

How did Cc1ccc(C(=O)n2cc(CCN3CCS(=O)(=O)CC3)c3ccccc32)cc1 do in these assays?
TbHK1 inh: -3; Hck-Nef inh: 1; RanGTP-Impb inh: 0; Runt-CBFb FRET: -8; p97 inhibitor: -2; Runt-SMMHC FRET: 1

What do the screens show for `Nc1ncn[nH]1`?
RanGTP-Impb inh: -1

Results for CC(C)(C)P(=O)(NCc1ccccc1)c1ccccc1 (centres undefined) ?
TbHK1 inh: -2; Hck-Nef inh: 18; Runt-CBFb FRET: -1; p97 inhibitor: 16*; Runt-SMMHC FRET: 0; p97 confirm: 3

Results for O=C(N/N=C/c1c(O)n(CCc2ccccc2)c(=O)[nH]c1=O)c1ccccc1 ?
TbHK1 inh: -34; Hck-Nef inh: 13; RanGTP-Impb inh: -3; Runt-CBFb FRET: 1; p97 inhibitor: 8; Runt-SMMHC FRET: 3

How did Cc1ccc(NC(=O)[C@@H](NC(=O)N2C[C@H]3C[C@@H](C2)c2cccc(=O)n2C3)C(C)C)cc1 do in these assays?
RanGTP-Impb inh: 0

How did CN[C@H]1C[C@H]2O[C@@](C)([C@H]1OC)n1c3ccccc3c3c4c(c5c6ccccc6n2c5c31)C(=O)NC4 do in these assays?
TbHK1 inh: -15; RanGTP-Impb inh: -3; Runt-CBFb FRET: -4; p97 inhibitor: 15*; Runt-SMMHC FRET: -4; p97 confirm: 12

Results for Cc1ccc(C2(O)CC(C)N(C)CC2C)cc1 (centres undefined) ?
TbHK1 inh: 53*; Hck-Nef inh: 6; RanGTP-Impb inh: -2; Runt-CBFb FRET: -3; p97 inhibitor: -2; Runt-SMMHC FRET: 2; G6PDH counter: -3; TbHK1 confirm: 0

Screening data: PubChem, several laboratories
